Measured values as given in ChEMBL document CHEMBL2311431, “Synthesis and biological evaluation of some 5-arylidene-2-(1,3-thiazol-2-ylimino)-1,3-thiazolidin-4-ones as dual anti-inflammatory/antimicrobial agents” (Bioorg Med Chem, 2013).
Values after ≈ are worked out from the molar mass of the structure shown.

Columns and labels:
[1] = test system: Mus musculus; test: Acute toxicity in AKR mouse up to 0.5 mmol/kg, ip; assay type: organism-based; settings: in vivo
[2] = test system: Mus musculus; test: Antiinflammatory activity in AKR mouse assessed as inhibition of carrageenan-induced paw edema at 0.01 mmol/kg, ip measured after 3.5 hrs of carrageenan-challenge; assay type: functional
Summary of the method: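 AKR mice of both sexes (pregnant females excluded), 6-10 per group, fasted during the experiment. Edema induced by intradermal 0.05 mL of 2% carrageenin into the right hind paw. Compound given at 0.01 mmol/kg ip, suspended in water with Tween-80, at the same time as carrageenin.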

[3] = molecular target: T1, Prostaglandin G/H synthase 1 (Ovis aries) (UniProt P05979); test: Inhibition of ovine COX1 assessed as inhibition of PGF2a production by enzyme immunoassay; design: concentration or dose not given beside the values; settings: concentration not given here
T1 sequence (whole entry): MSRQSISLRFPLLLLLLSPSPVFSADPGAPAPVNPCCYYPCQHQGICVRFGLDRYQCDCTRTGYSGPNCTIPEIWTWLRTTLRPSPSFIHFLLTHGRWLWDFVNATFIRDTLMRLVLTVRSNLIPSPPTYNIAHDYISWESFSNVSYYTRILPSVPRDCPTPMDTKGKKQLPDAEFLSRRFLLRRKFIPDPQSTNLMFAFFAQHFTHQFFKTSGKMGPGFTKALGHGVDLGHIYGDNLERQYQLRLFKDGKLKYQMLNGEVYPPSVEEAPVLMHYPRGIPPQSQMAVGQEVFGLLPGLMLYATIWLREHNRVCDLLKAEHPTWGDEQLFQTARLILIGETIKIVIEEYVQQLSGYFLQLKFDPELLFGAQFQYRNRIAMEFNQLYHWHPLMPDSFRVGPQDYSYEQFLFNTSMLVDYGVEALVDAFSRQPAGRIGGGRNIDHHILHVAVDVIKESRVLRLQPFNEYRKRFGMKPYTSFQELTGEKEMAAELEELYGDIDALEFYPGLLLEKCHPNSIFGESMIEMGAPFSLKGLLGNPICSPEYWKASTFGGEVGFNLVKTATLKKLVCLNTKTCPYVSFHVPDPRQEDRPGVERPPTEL
Summary of the method: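 Ovine COX-1 from a commercial screening kit, tested with 0.1 µM arachidonic acid, which is below the saturating level. COX-derived PGH2 is reduced by SnCl2 to PGF2a, quantified by enzyme immunoassay with a broad prostaglandin antibody. At least triplicate.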

[4] = Inhibition of soybean lipoxygenase assessed as inhibition of sodium linolate conversion to 13-hydroperoxylinoleic acid after 4 mins by spectrophotometry; design: species or system Glycine max; settings: read-out: IC50
[5] = test system: Aspergillus niger; test: Fungicidal activity against Aspergillus niger ATCC 6275 after 72 hrs by serial subcultivation method; assay type: functional; settings: ATCC 6275, 72 h
[6] = test system: Aspergillus niger; test: Antifungal activity against Aspergillus niger ATCC 6275 after 72 hrs by serial dilution technique; assay type: functional; settings: ATCC 6275, 72 h
Summary of the method: (§1)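 Serial dilution in malt broth; compounds from 1 mg/ml stocks in 5% DMSO; 72 h at 28 °C. MIC is the lowest concentration with no visible growth under a binocular microscope. Run in duplicate, repeated three times.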

[7] = test system: Aspergillus fumigatus; test: Fungicidal activity against Aspergillus fumigatus after 72 hrs by serial subcultivation method; assay type: functional
[8] = test system: Aspergillus flavus; test: Fungicidal activity against Aspergillus flavus ATCC 9643 after 72 hrs by serial subcultivation method; assay type: functional; settings: ATCC 9643, 72 h
[9] = test system: Trichoderma viride; test: Fungicidal activity against Trichoderma viride IAM 5061 after 72 hrs by serial subcultivation method; assay type: functional; settings: IAM 5061, 72 h
[10] = test system: Penicillium ochrochloron; test: Fungicidal activity against Penicillium ochrochloron ATCC 9112 after 72 hrs by serial subcultivation method; assay type: functional; settings: ATCC 9112, 72 h
[11] = test system: Aspergillus flavus; test: Antifungal activity against Aspergillus flavus ATCC 9643 after 72 hrs by serial dilution technique; assay type: functional; settings: ATCC 9643, 72 h; summary of the method: as §1
[12] = test system: Talaromyces funiculosus; test: Fungicidal activity against Penicillium funiculosum ATCC 36839 after 72 hrs by serial subcultivation method; assay type: functional; settings: ATCC 36839, 72 h
[13] = test system: Aspergillus fumigatus; test: Antifungal activity against Aspergillus fumigatus after 72 hrs by serial dilution technique; assay type: functional; summary of the method: as §1
[14] = test system: Trichoderma viride; test: Antifungal activity against Trichoderma viride IAM 5061 after 72 hrs by serial dilution technique; assay type: functional; settings: IAM 5061, 72 h; summary of the method: as §1
[15] = test system: Penicillium ochrochloron; test: Antifungal activity against Penicillium ochrochloron ATCC 9112 after 72 hrs by serial dilution technique; assay type: functional; settings: ATCC 9112, 72 h; summary of the method: as §1
[16] = test system: Talaromyces funiculosus; test: Antifungal activity against Penicillium funiculosum ATCC 36839 after 72 hrs by serial dilution technique; assay type: functional; settings: ATCC 36839, 72 h; summary of the method: as §1
[17] = test system: Escherichia coli; test: Bactericidal activity against Escherichia coli ATCC 35210 after 72 hrs by serial subcultivation method; assay type: functional; settings: ATCC 35210, 72 h
[18] = test system: Pseudomonas aeruginosa; test: Bactericidal activity against Pseudomonas aeruginosa ATCC 27853 after 72 hrs by serial subcultivation method; assay type: functional; settings: ATCC 27853, 72 h
[19] = test system: Listeria monocytogenes; test: Bactericidal activity against Listeria monocytogenes NCTC 7973 after 72 hrs by serial subcultivation method; assay type: functional; settings: NCTC 7973, 72 h
[20] = test system: Bacillus cereus; test: Bactericidal activity against Bacillus cereus clinical isolate after 72 hrs by serial subcultivation method; assay type: functional
[21] = test system: Micrococcus flavus; test: Bactericidal activity against Micrococcus flavus ATCC 10240 after 72 hrs by serial subcultivation method; assay type: functional; settings: ATCC 10240, 72 h
[22] = test system: Staphylococcus aureus; test: Bactericidal activity against Staphylococcus aureus ATCC 6538 after 72 hrs by serial subcultivation method; assay type: functional; settings: ATCC 6538, 72 h
[23] = test system: Escherichia coli; test: Antibacterial activity against Escherichia coli ATCC 35210 after 24 hr by microdilution test; assay type: functional; settings: ATCC 35210, 24 h
Summary of the method: (§2)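 Broth microdilution in LB medium, about 1.0×10^4 cfu per well; compounds from 1 mg/ml stocks in 5% DMSO. Incubated 24 h. MIC is the lowest concentration with no visible growth under a binocular microscope. Run in duplicate, repeated three times.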

[24] = test system: Listeria monocytogenes; test: Antibacterial activity against Listeria monocytogenes NCTC 7973 after 24 hr by microdilution test; assay type: functional; settings: NCTC 7973, 24 h; summary of the method: as §2
[25] = test system: Pseudomonas aeruginosa; test: Antibacterial activity against Pseudomonas aeruginosa ATCC 27853 after 24 hr by microdilution test; assay type: functional; settings: ATCC 27853, 24 h; summary of the method: as §2
[26] = test system: Micrococcus flavus; test: Antibacterial activity against Micrococcus flavus ATCC 10240 after 24 hr by microdilution test; assay type: functional; settings: ATCC 10240, 24 h; summary of the method: as §2
[27] = test system: Bacillus cereus; test: Antibacterial activity against Bacillus cereus clinical isolate after 24 hr by microdilution test; assay type: functional; summary of the method: as §2
[28] = test system: Staphylococcus aureus; test: Antibacterial activity against Staphylococcus aureus ATCC 6538 after 24 hr by microdilution test; assay type: functional; settings: ATCC 6538, 24 h; summary of the method: as §2

Row | SMILES | Activity [1] | inhibition in vivo at 10 µmol/kg [2] [%] | inhibition [3] [%] | IC50 [4] [µM] | MFC [5] [µM] | MIC [6] [µM] | MFC [7] [µM] | MFC [8] [µM] | MFC [9] [µM] | MFC [10] [µM] | MIC [11] [µM] | MFC [12] [µM] | MIC [13] [µM] | MIC [14] [µM] | MIC [15] [µM] | MIC [16] [µM] | MBC [17] [µM] | MBC [18] [µM] | MBC [19] [µM] | MBC [20] [µM] | also measured
1 | COc1ccccc1/C=C1\S/C(=N/c2nccs2)NC1=O | Non-toxic | 50 | 86 | 63 | 31.5 (≈ 10 µg/mL) | 15.8 (≈ 5.01 µg/mL) | 31.5 (≈ 10 µg/mL) | 31.5 (≈ 10 µg/mL) | 31.5 (≈ 10 µg/mL) | 31.5 (≈ 10 µg/mL) | 23.6 (≈ 7.49 µg/mL) | 31.5 (≈ 10 µg/mL) | 15.8 (≈ 5.01 µg/mL) | 15.8 (≈ 5.01 µg/mL) | 15.8 (≈ 5.01 µg/mL) | 15.8 (≈ 5.01 µg/mL) | 63 (≈ 20 µg/mL) | 63 (≈ 20 µg/mL) | 63 (≈ 20 µg/mL) | 31.5 (≈ 10 µg/mL) | MBC [21]: 31.5 µM (≈ 10 µg/mL); MBC [22]: 63 µM (≈ 20 µg/mL); MIC [23]: 31.5 µM (≈ 10 µg/mL); MIC [24]: 31.5 µM (≈ 10 µg/mL); MIC [25]: 31.5 µM (≈ 10 µg/mL); MIC [26]: 31.5 µM (≈ 10 µg/mL); MIC [27]: 31.5 µM (≈ 10 µg/mL); MIC [28]: 31.5 µM (≈ 10 µg/mL)
2 | COc1ccc(OC)c(/C=C2\S/C(=N/c3nccs3)NC2=O)c1 | Non-toxic | 26 | 85 | 52 | 290 (≈ 101 µg/mL) | 232 (≈ 80.6 µg/mL) | 348 (≈ 121 µg/mL) | 348 (≈ 121 µg/mL) | 348 (≈ 121 µg/mL) | 116 (≈ 40.3 µg/mL) | 290 (≈ 101 µg/mL) | 58 (≈ 20.2 µg/mL) | 233 (≈ 80.9 µg/mL) | 58 (≈ 20.2 µg/mL) | 58 (≈ 20.2 µg/mL) | 7.3 (≈ 2.54 µg/mL) | 464 (≈ 161 µg/mL) | 406 (≈ 141 µg/mL) | 230 (≈ 79.9 µg/mL) | 348 (≈ 121 µg/mL) | MBC [21]: 290 µM (≈ 101 µg/mL); MBC [22]: 348 µM (≈ 121 µg/mL); MIC [23]: 406 µM (≈ 141 µg/mL); MIC [24]: 58 µM (≈ 20.2 µg/mL); MIC [25]: 290 µM (≈ 101 µg/mL); MIC [26]: 232 µM (≈ 80.6 µg/mL); MIC [27]: 232 µM (≈ 80.6 µg/mL); MIC [28]: 232 µM (≈ 80.6 µg/mL)
